# Screens: PubChem BioAssay, several laboratories
# A selection: hits, their analogues and other compounds. The true share with any hit is near 4.5%.
# RGS4 act – RGS4 potentiation or activation; B-score at 10 µM; actives 0.92% (n = 310,000); AID 463111; HEK293 M3R/inducible RGS4, carbachol calcium flux Fluo4; hits give low values;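 active means B-score of the integrated calcium signal more than 4 SD below the library mean, with starting fluorescence not abnormally high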;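 further: negative B-score means reduced calcium response which marks RGS4 activation or potentiation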
#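 test system = HEK293 cells with stable M3R and inducible RGS4 | schedule = recording 10 s baseline at 1 Hz, 100 s post-agonist | technique = Fluo4-AM (2 µM) calcium-flux fluorescence, kinetic read | measure = Agonist-evoked peak-minus-minimum fluorescence over baseline, integrated ratio, B score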
# MrgX1 ag – agonists of human MrgX1 receptor. AID 588627. Q96LB2. actives 0.44% (n = 310,000). MrgX1-HEK293 cells, Fluo-4 calcium fluorescence, agonist mode; hits give high values. B-score at 10 µM;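 active means calcium response B-score plate-corrected fluorescence ratio at least 3 library SD, with starting fluorescence B-score inside 5 SD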
# Target sequence (Q96LB2 whole entry, looked up): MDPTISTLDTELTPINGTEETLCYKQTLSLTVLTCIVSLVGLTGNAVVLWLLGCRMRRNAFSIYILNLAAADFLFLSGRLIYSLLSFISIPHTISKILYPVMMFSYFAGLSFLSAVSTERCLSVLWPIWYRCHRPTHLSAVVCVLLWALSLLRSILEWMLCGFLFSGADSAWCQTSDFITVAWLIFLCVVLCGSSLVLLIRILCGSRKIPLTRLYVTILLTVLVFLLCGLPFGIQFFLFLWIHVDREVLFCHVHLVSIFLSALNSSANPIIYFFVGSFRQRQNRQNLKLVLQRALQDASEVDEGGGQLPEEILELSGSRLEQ
#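 Material: MrgX1-expressing HEK293 cells; input: 15,000 cells per well; doses: test compound given as first of three sequential additions; schedule: overnight plating before 1 h dye loading; technique: Fluo-4 NW calcium-flux fluorescence, kinetic read; evaluation: baseline-normalised fluorescence change ratio, B-scored; control set: plate-wise positive and negative controls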
# MrgX1 antag – blocks BAM8-22 activation of human MrgX1 receptor | MRGX1-HEK293 calcium flux, Fluo-4, BAM8-22 antagonism; hits give low values | B-score at 10 µM | Q96LB2 | actives 1.3% (n = 310,000);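 active means calcium-response B-score plate-corrected more than 3 library SD below zero, starting fluorescence within 5 deviations, no agonist response on first addition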;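 further: peak minus trough fluorescence over baseline after final BAM8-22 challenge near maximal dose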
# PHOSPHO1 block – PHOSPHO1 (human) inhibition; recombinant PHOSPHO1, absorbance phosphatase assay; AID 1565; actives 1.1% (n = 290,000); Q8TCT1; inhibition, % at 13.3 µM; in the data active means inhibition above about 60%
# RGS4 block – human RGS4 inhibition; P49798; HEK293 M3R/RGS4 inducible, Fluo-4 calcium flux; hits give high values; triggered by carbachol at its EC20; B-score at 10 µM; actives 0.45% (n = 310,000); AID 463165;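 active means B-score, a plate-corrected calcium signal, over three deviations above library mean, with baseline fluorescence within five deviations of library mean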;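 further: RGS4 expression induced by doxycycline in cells with stable M3 receptor; B-score is computed from the integrated fluorescence ratio over baseline after carbachol; higher B-score means a larger calcium signal and so more RGS4 inhibition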
# MrgX1 allo act – human MrgX1 positive allosteric modulation, primary screen | Q96LB2 | MrgX1-HEK293, Fluo-4 calcium flux, FDSS; hits give high values | B-score at 10 µM | actives 0.63% (n = 310,000) | AID 588675;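 active means plate-corrected calcium response at least 3 library SD above typical, normal starting fluorescence, not activating the receptor alone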;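 further: compound read alongside a low EC10 to EC30 dose of BAM8-22 agonist; peak minus trough fluorescence over baseline measured at the second addition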
# RGS4 activ val – confirmation of RGS4 activators. HEK293 M3R/RGS4 inducible, carbachol calcium flux Fluo4. actives 89% (n = 1,100). shares compounds with RGS4 act. AID 602282. inhibition, % at 10 µM;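 active means inhibition above 3 SD of the buffer control wells, cut at about 41% in these data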;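 further: signal is the integrated peak-minus-minimum Fluo4 fluorescence over baseline ratio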
# RGS4 act ctr – RGS4 activator counter-screen hit in non-induced cells | shares compounds with RGS4 act | HEK293 M3R non-induced RGS4, Fluo4 calcium flux; after carbachol challenge at its EC90 | inhibition, % at 10 µM | actives 82% (n = 1,100) | AID 602283;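 active means inhibition exceeding 3 SD of buffer-only control wells, cut at about 26% in these data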;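 further: percent drop in integrated peak-minus-baseline over baseline Fluo4 ratio after carbachol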
# Numbers stand for hits; – = inactive; · = not tested or not shown.
SMILES,RGS4 act,MrgX1 ag,MrgX1 antag,PHOSPHO1 block,RGS4 block,MrgX1 allo act,RGS4 activ val,RGS4 act ctr
NS(=O)(=O)c1ccc(NC(=S)NNC(=O)CCC(=O)Nc2ccccc2Cl)cc1,–,–,–,–,–,–,·,·
CC1CCCN(CCCCOc2cccc(Br)c2)C1 (stereo not drawn),-7.5,–,–,–,–,–,92,64
Cc1ccc(CCC(=O)NCc2ccccc2)o1,-7.8,–,–,–,–,–,–,–
C=CCn1c(=NC(=O)CC)n(C)c2ccccc21,–,–,–,–,–,–,·,·
CCOCCn1c(CC)nc2ccccc21,–,–,–,–,–,–,·,·
O=C(CSc1ncc(-c2ccccc2)n1C1CCCC1)N1CCc2ccccc21,-7.7,–,–,–,–,–,54,84
COc1ccc(C(=O)N/N=C/c2ccc3cccc(OCc4ccccc4)c3n2)cc1,-11,–,–,–,–,–,91,47
O=C(c1cc(COc2ccc(F)cc2Cl)on1)N1CCCCC1c1cccnc1 (stereo not drawn),–,–,–,–,–,–,·,·
Cc1ccc(Nc2nc(Cl)nc(NC(C)(C)C)n2)cc1,-8.2,–,–,·,–,–,71,39
CC(C)c1ccc(NC(=O)CCNS(=O)(=O)c2cccc3nsnc23)cc1,-8,–,–,–,–,–,–,–
CCCCN(CC)CCCNC(=O)c1cc2c(=O)[nH]c3ccccc3c2s1,–,–,–,–,–,–,·,·
CCOC(=O)N1CCC(N2CCCC(C(=O)c3cc(C)c(OC)c(C)c3)C2)CC1 (stereo not drawn),-8.1,–,–,–,–,–,79,35
S=C(NCCSCc1ccc(Cl)c(Cl)c1)Nc1ccccc1,-8.3,–,–,·,–,–,90,71
CC1CCN(CCCCOc2ccc(C(C)(C)C)cc2)CC1,-9.6,–,–,–,–,–,93,60
COc1ccccc1N(CC(=O)N1CCCCCC1)S(=O)(=O)c1ccc(C)cc1,–,–,–,–,–,–,·,·
COc1cc(C(=O)NNC(=S)NC(=O)c2ccc3c(c2)OCO3)cc(OC)c1OC,–,–,–,–,–,–,·,·
CCOc1ccc2ncc(C(=O)c3ccc(OC)cc3)c(N3CCN(CC)CC3)c2c1,–,–,–,–,–,–,·,·
CC[N+](C)(C)CC/C=C1/c2ccccc2Sc2ccc(Cl)cc21,-12,–,–,–,–,–,94,93
Brc1cccc(OCCCCN2CCCCC2)c1,-8.6,–,–,–,–,–,92,66
O=C(CSc1ccccc1)N1CCCC(N2CCN(c3ccc(F)cc3)CC2)C1 (stereo not drawn),–,–,–,–,–,–,·,·
CCOC(=O)N1CCC(N2CCN(C3CCCC3)C(CCO)C2)CC1 (stereo not drawn),-10,–,–,–,–,–,89,59
c1ccc2nc3c(nc2c1)OCC1CCCCN31 (stereo not drawn),-7.6,–,–,–,–,–,72,84
Cc1ccnc(NS(=O)(=O)c2ccc(NC(=O)Cc3ccccc3)cc2)n1,–,–,–,–,–,–,·,·
CC(C)NS(=O)(=O)c1ccc(CCC(=O)N2CCc3ccccc3C2)cc1,-7.5,–,–,–,–,–,–,–
CCOc1cccc(OCCCCN2CCCCC2)c1,-7.9,–,–,–,–,–,80,37
O=C(COC(=O)c1ccccc1N1C(=O)C2C3CCC(C3)C2C1=O)c1ccccc1 (stereo not drawn),–,–,–,–,–,–,·,·
COc1cccc(NC(=O)CN(C)C(=O)c2cc(-c3cccc(Br)c3)nc3ccccc23)c1,-9.5,–,–,·,–,–,84,28
Cc1cccc(NS(=O)(=O)c2ccc(C(=O)N3CC(C)OC(C)C3)cc2)c1C (stereo not drawn),–,–,–,·,–,–,·,·
